Test results reported in ChEMBL document CHEMBL1132494, “Bisphosphonate prodrugs: synthesis and in vitro evaluation of novel acyloxyalkyl esters of clodronic acid” (J Med Chem, 1999).

Assays:
[1] = Apparent partition coefficients was determined at a pH 7.4 by using the capacity factors of RP-HPLC.; type: physicochemical; details: octanol/water
Method in brief: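 Tetraester log Papp estimated from RP-HPLC capacity factors (k'); C8 reversed-phase column, mobile phase 20 mM phosphate buffer pH 6.0/methanol 30:70 v/v; value reported for pH 7.4.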

[2] = (§1) Hydrolysis half life against 10% rabbit liver homogenate was determined.; type: ADME, organism-based, Oryctolagus cuniculus
Method in brief: (§2)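 Rabbit liver homogenized in ~4 vol isotonic phosphate buffer pH 7.4, spun 9000g 90 min 4 °C, supernatant stored −80 °C. Compound in 1 vol isotonic buffer plus 1 vol preheated 20% homogenate (10% final; initial 1.6–1.8 mM), 37 °C. Samples methanol-deproteinized and analysed by HPLC; kobs and t1/2 derived.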

Oryctolagus cuniculus = species on record: Oryctolagus cuniculus; test: Binding constant (Kobs) against 10% rabbit liver homogenate was determined.; type: ADME; method in brief: as §2
[3] = Hydrolysis half life at pH 7.4 against 50 mM phosphate buffer was determined.; type: ADME
Method in brief: (§3)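 Chemical hydrolysis: compound (initial 0.9–1.8 mM) in preheated 50 mM phosphate buffer, μ = 0.15, pH 5.0 or 7.4, held at 37 °C. Samples taken at intervals and analysed by HPLC; kobs and t1/2 derived.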

[4] = Binding affinity (Kobs) at a pH 7.4 against 50 mM phosphate buffer was determined.; method in brief: as §3
[5] = Hydrolysis half life against 80% human serum was determined.; type: ADME
Method in brief: (§4)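 Compound dissolved in 1 vol phosphate buffer (50 mM, μ = 0.15, pH 7.4, 37 °C), then 4 vol preheated human serum added (80% serum; initial 1.4–1.7 mM); 37 °C water bath. Samples taken at intervals, deproteinized with equal volume methanol, centrifuged; supernatant dried and redissolved in mobile-phase buffer, or injected directly if labile. HPLC; kobs and t1/2 derived.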

[6] = Binding affinity (Kobs) at a pH 5.0 against 50 mM phosphate buffer was determined.; method in brief: as §3
[7] = as §1; type: tissue-based; method in brief: as §2
[8] = Hydrolysis half life at pH 5.0 against 50 mM phosphate buffer was determined.; type: ADME; method in brief: as §3
Homo sapiens = species on record: Homo sapiens; test: Binding affinity (Kobs) against 80% human Serum esterase was determined; method in brief: as §4

Row | Compound | chromatographic logD [1] | half-life [2] | K obs (Oryctolagus cuniculus) | half-life [3] | k obs [4] | half-life [5] | k obs [6] | T1/2 [7] | half-life [8] | k obs (Homo sapiens)
1 | CC(C)(C)C(=O)OCOP(=O)(OCOC(=O)C(C)(C)C)C(Cl)(Cl)P(=O)(OCOC(=O)C(C)(C)C)OCOC(=O)C(C)(C)C | 7.4 |  |  |  |  |  |  |  |  | 
2 | C1CCNCC1.C1CCNCC1.CC(C)(C)C(=O)OCOP(=O)(O)C(Cl)(Cl)P(=O)(O)OCOC(=O)C(C)(C)C | -2.13 | 0.233 h | 0.51 min⁻¹ | 0.783 h | 1.67e-07 s⁻¹ |  |  |  |  | 
3 | CC(C)(C)C(=O)OCOP(=O)(O)C(Cl)(Cl)P(=O)(OCOC(=O)C(C)(C)C)OCOC(=O)C(C)(C)C | 1.56 |  | 0.65 min⁻¹ | 1.7 h | 0.000113 s⁻¹ | 1.3 h | 0.000117 s⁻¹ | 1.1 min | 1.65 h | 0.000149 s⁻¹
